Activity calls are given as the source filed them. No cut-off for these calls is given here.
Experiments:
MDA-MB-231 [1] = assay: Induction of opsonization in human MDA-MB-231 cells assessed as increase in recruitment of anti-FITC antibody to cell surface at 1 uM measured after 5 to 10 mins at pH 6 to 7.4 by Alexa Fluor 647 conjugated anti-FITC antibody based flow cytometry; type: functional
Outline: (§1)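 Cells in suspension (350000 MDA-MB-231) given 1 μM pH-adjusted conjugate for 5 or 10 min at 37 °C, pH 7.4 or 6.0, washed, then Alexa Fluor 647 anti-FITC mouse mAb in PBS/10% FBS 30 min at 4 °C, PFA-fixed. Flow cytometry, ≥3000 events; fold over pH 7.4 antibody-only cells; mean ± SEM, n = 3.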

Lipid bilayer = assay: Binding affinity to POPC large unilamellar vesicle at 1:300 ratio measured after 30 mins at pH 5 to 7.4 by tryptophan fluorescence spectroscopic analysis
Outline: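 Peptide (7 μM final, from 20 μM stock in 5 mM sodium phosphate pH 8.0) with extruded 100 nm POPC LUVs at 1:300; pH set with HCl, 30 min RT before tryptophan emission spectra were recorded.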

MDA-MB-231 [2] = assay: Induction of opsonization in human MDA-MB-231 cells assessed as increase in recruitment of anti-FITC antibody to cell surface at 1 uM measured after 5 to 10 mins at pH 6 by Alexa Fluor 647 conjugated anti-FITC antibody based flow cytometry relative to pH 7.4; type: functional; outline: as §1
MDA-MB-231 [3] = assay: Induction of opsonization in human MDA-MB-231 cells assessed as increase in recruitment of anti-FITC antibody to cell surface at 1 uM measured after 5 mins at pH 6 to 7.4 by Alexa Fluor 647 conjugated anti-FITC antibody based immunofluorescence microscopic analysis; type: functional
Outline: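 Adherent MDA-MB-231 on poly-L-lysine coverslips given 1 μM conjugate for 5 min, 37 °C, pH 7.4 or 6.0, methanol-fixed, then Alexa Fluor 647 anti-FITC rabbit polyclonal at 30 μg/mL for 1 h at 37 °C, Hoechst nuclear stain; fluorescence microscopy, 20× objective.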

MDA-MB-231 [4] = assay: (§2) Induction of antibody dependent cytotoxicity against human MDA-MB-231 cells assessed as cell lysis at 0.1 uM incubated for 5 mins at pH 6 followed by compound washout prior to anti-FITC antibody addition for 30 mins and subsequent human PBMC addition at 50:1 effector to target ratio measured after 4 hrs by LDH release assay relative to control; type: functional
Outline: (§3)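 150000 target cells (MDA-MB-231; also LnCap, SK-OV-3 with haNK) treated with conjugate 5 min at 37 °C, pH 7.4 or 6.0, washed, 25 μg/mL anti-FITC rabbit polyclonal 30 min 4 °C, then 4 h at 37 °C with PBMCs at 50:1 (RPMI) or haNK at 5:1 (MEMα). LDH release; % lysis relative to antibody-only pH 7.4 cells; mean ± SEM, n = 3–12.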

MDA-MB-231 [5] = assay: as §2, with “assessed as increase in cell lysis” for “assessed as cell lysis”, “relative to pH 7.4” for “relative to control”; type: functional; outline: as §3
MDA-MB-231 [6] = assay: (§4) Induction of antibody dependent cytotoxicity against human MDA-MB-231 cells assessed as induction of cell lysis up to 1 uM incubated for 5 mins at pH 6 to 7.4 followed by compound washout prior to anti-FITC antibody addition for 30 mins and subsequent human haNK cell addition at 5:1 effector to target ratio measured after 4 hrs by LDH release assay; type: functional, cell-based; outline: as §3
LNCaP = assay: as §4, with “LNCAP” for “MDA-MB-231”, “at” for “up to”; type: functional, cell-based; outline: as §3
SK-OV-3 = assay: as §4, with “SKOV3” for “MDA-MB-231”, “at” for “up to”; type: functional, cell-based; outline: as §3
MDA-MB-231 [7] = assay: as §2, with “lysis at > 0.1 uM” for “lysis at 0.1 uM”, “release assay” for “release assay relative to control”; type: functional, cell-based; outline: as §3
MDA-MB-231 [8] = assay: as §4, with “at >” for “up to”; type: functional, cell-based; outline: as §3

Question: How did the Activity (MDA-MB-231 [1]) turn out when CC[C@H](C)[C@H](NC(=O)[C@@H]1CCCN1C(=O)[C@H](CC(N)=O)NC(=O)[C@H](CCC(N)=O)NC(=O)[C@H](CCC(=O)O)NC(=O)[C@H](CSC1CC(=O)N(CCC(=O)NOCCOCCOCCOCCOCCOCCOCCOCCOCCOCCOCCOCCC(=O)NCCCNC(=O)c2ccc(-c3c4ccc(=O)cc-4oc4cc(O)ccc34)c(C(=O)O)c2)C1=O)NCC(N)=O)C(=O)N[C@@H](Cc1ccc(O)cc1)C(=O)N[C@@H](Cc1c[nH]c2ccccc12)C(=O)N[C@@H](C)C(=O)N[C@@H](CCCNC(=N)N)C(=O)N[C@@H](Cc1ccc(O)cc1)C(=O)N[C@@H](C)C(=O)N[C@@H](CC(=O)O)C(=O)N[C@@H](Cc1c[nH]c2ccccc12)C(=O)N[C@@H](CC(C)C)C(=O)N[C@@H](Cc1ccccc1)C(=O)N[C@H](C(=O)N[C@H](C(=O)N1CCC[C@H]1C(=O)N[C@@H](CC(C)C)C(=O)N[C@@H](CC(C)C)C(=O)N[C@@H](CC(C)C)C(=O)N[C@@H](CC(C)C)C(=O)N[C@@H](CC(=O)O)C(=O)N[C@@H](CC(C)C)C(=O)N[C@@H](C)C(=O)N[C@@H](CC(C)C)C(=O)N[C@@H](CC(C)C)C(=O)N[C@H](C(=O)N[C@@H](CC(=O)O)C(=O)N[C@@H](C)C(=O)N[C@@H](CC(=O)O)C(=O)N[C@@H](CCC(=O)O)C(=O)NCC(=O)N[C@H](C(=O)NCC(N)=O)[C@@H](C)O)C(C)C)[C@@H](C)O)[C@@H](C)O (stereo partly specified) was run?
Answer: Active

Question: What about the Activity (Lipid bilayer) of the same compound?
Answer: Active

Question: And the “fold change (FC)” value (MDA-MB-231 [2])?
Answer: 5.4

Question: And the Activity (MDA-MB-231 [3])?
Answer: Active

Question: What about the Activity (MDA-MB-231 [4]) of the same compound?
Answer: 40%

Question: And the “fold change (FC)” value (MDA-MB-231 [5])?
Answer: 2

Question: And the Activity (MDA-MB-231 [6])?
Answer: Active

Question: And the Activity (LNCaP)?
Answer: Active

Question: And the Activity (SK-OV-3)?
Answer: Active

Question: And the Activity (MDA-MB-231 [7])?
Answer: inactive

Question: What about the Activity (MDA-MB-231 [8]) of the same compound?
Answer: inactive

— ChEMBL document CHEMBL4354869, “pH-Dependent Grafting of Cancer Cells with Antigenic Epitopes Promotes Selective Antibody-Mediated Cytotoxicity” (J Med Chem, 2020)
